# Measurements as given in ChEMBL document CHEMBL1629686, “Substrate selectivity and a novel role in inhibitor discrimination by residue 237 in the KPC-2 beta-lactamase” (Antimicrob Agents Chemother, 2010).
# Experiments:
# [1] = system: Escherichia coli; assay: Antimicrobial activity against Escherichia coli DH10B harboring beta-lactamase KPC-2 T237G mutant by agar dilution method in presence of beta-lactamase inhibitor clavulanic acid; format: functional; conditions: K-12 DH10B
# Summary of the method: (§1)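 LB agar dilution MICs per CLSI criteria, inoculated with a Steers replicator. […] Strains: E. coli DH10B alone, DH10B carrying empty pBC SK(+), or DH10B carrying pBC SK(+)-blaKPC-2 position 237 variants made by site-saturation mutagenesis and confirmed by sequencing. Plasmid selection used 20 mg/liter chloramphenicol.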
# [2] = system: Escherichia coli; assay: Antimicrobial activity against Escherichia coli DH10B harboring beta-lactamase KPC-2 T237G mutant by agar dilution method in presence of beta-lactamase inhibitor Sulbactam; format: functional; conditions: K-12 DH10B
# Summary of the method: (§2)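 LB agar dilution MICs by CLSI criteria, applied with a Steers replicator. […] Hosts were E. coli DH10B carrying pBC SK(+) with wild-type blaKPC-2 or a position 237 variant.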
# [3] = system: Escherichia coli; assay: Antimicrobial activity against Escherichia coli DH10B harboring beta-lactamase KPC-2 T237I mutant by agar dilution method in presence of beta-lactamase inhibitor Sulbactam; format: functional; conditions: K-12 DH10B; summary of the method: as §2
# [4] = system: Escherichia coli; assay: Antimicrobial activity against Escherichia coli DH10B harboring beta-lactamase KPC-2 T237M mutant by agar dilution method in presence of beta-lactamase inhibitor clavulanic acid; format: functional; conditions: K-12 DH10B; summary of the method: as §2
# [5] = system: Escherichia coli; assay: Antimicrobial activity against Escherichia coli DH10B harboring beta-lactamase KPC-2 T237V mutant by agar dilution method in presence of beta-lactamase inhibitor Sulbactam; format: functional; conditions: K-12 DH10B; summary of the method: as §2
# [6] = system: Escherichia coli; assay: Antimicrobial activity against Escherichia coli DH10B harboring beta-lactamase KPC-2 T237W mutant by agar dilution method in presence of beta-lactamase inhibitor clavulanic acid; format: functional; conditions: K-12 DH10B; summary of the method: as §1
# [7] = system: Escherichia coli; assay: Antimicrobial activity against Escherichia coli DH10B harboring beta-lactamase KPC-2 T237C mutant by agar dilution method in presence of beta-lactamase inhibitor clavulanic acid; format: functional; conditions: K-12 DH10B; summary of the method: as §1
# [8] = system: Escherichia coli; assay: Antimicrobial activity against Escherichia coli DH10B harboring beta-lactamase KPC-2 T237N mutant by agar dilution method in presence of beta-lactamase inhibitor clavulanic acid; format: functional; conditions: K-12 DH10B; summary of the method: as §2
# [9] = system: Escherichia coli; assay: Antimicrobial activity against Escherichia coli DH10B harboring beta-lactamase KPC-2 T237P mutant by agar dilution method in presence of beta-lactamase inhibitor clavulanic acid; format: functional; conditions: K-12 DH10B; summary of the method: as §1
# [10] = system: Escherichia coli; assay: Antimicrobial activity against Escherichia coli DH10B harboring beta-lactamase KPC-2 T237P mutant by agar dilution method in presence of beta-lactamase inhibitor Sulbactam; format: functional; conditions: K-12 DH10B; summary of the method: as §1
# [11] = system: Escherichia coli; assay: Antimicrobial activity against Escherichia coli DH10B harboring beta-lactamase KPC-2 T237Q mutant by agar dilution method in presence of beta-lactamase inhibitor Sulbactam; format: functional; conditions: K-12 DH10B; summary of the method: as §2
# [12] = system: Escherichia coli; assay: Antimicrobial activity against Escherichia coli DH10B harboring beta-lactamase KPC-2 T237D mutant by agar dilution method in presence of beta-lactamase inhibitor Sulbactam; format: functional; conditions: K-12 DH10B; summary of the method: as §2
# [13] = system: Escherichia coli; assay: Antimicrobial activity against Escherichia coli DH10B harboring beta-lactamase KPC-2 T237E mutant by agar dilution method in presence of beta-lactamase inhibitor clavulanic acid; format: functional; conditions: K-12 DH10B; summary of the method: as §2
# [14] = system: Escherichia coli; assay: Antimicrobial activity against Escherichia coli DH10B harboring beta-lactamase KPC-2 T237H mutant by agar dilution method in presence of beta-lactamase inhibitor clavulanic acid; format: functional; conditions: K-12 DH10B; summary of the method: as §2
# [15] = system: Escherichia coli; assay: Antimicrobial activity against Escherichia coli DH10B harboring beta-lactamase KPC-2 T237H mutant by agar dilution method in presence of beta-lactamase inhibitor Sulbactam; format: functional; conditions: K-12 DH10B; summary of the method: as §2
# [16] = system: Escherichia coli; assay: Antimicrobial activity against Escherichia coli DH10B harboring beta-lactamase KPC-2 T237K mutant by agar dilution method in presence of beta-lactamase inhibitor clavulanic acid; format: functional; conditions: K-12 DH10B; summary of the method: as §1
# [17] = system: Escherichia coli; assay: Antimicrobial activity against Escherichia coli DH10B harboring beta-lactamase KPC-2 T237R mutant by agar dilution method in presence of beta-lactamase inhibitor clavulanic acid; format: functional; conditions: K-12 DH10B; summary of the method: as §1
# [18] = system: Escherichia coli; assay: Antimicrobial activity against Escherichia coli DH10B harboring beta-lactamase KPC-2 T237R mutant by agar dilution method in presence of beta-lactamase inhibitor Sulbactam; format: functional; conditions: K-12 DH10B; summary of the method: as §1
# [19] = system: Escherichia coli; assay: Antimicrobial activity against Escherichia coli DH10B by agar dilution method in presence of beta-lactamase inhibitor Sulbactam; format: functional; conditions: K-12 DH10B; summary of the method: as §1
# [20] = system: Escherichia coli; assay: Antimicrobial activity against Escherichia coli DH10B harboring plasmid […] by agar dilution method in presence of beta-lactamase inhibitor clavulanic acid; format: functional; conditions: K-12 DH10B; summary of the method: as §1
# [21] = system: Escherichia coli; assay: Antimicrobial activity against Escherichia coli DH10B harboring plasmid […] by agar dilution method in presence of beta-lactamase inhibitor Sulbactam; format: functional; conditions: K-12 DH10B; summary of the method: as §1
# [22] = system: Klebsiella pneumoniae; assay: microbe, parasite or virus in culture; conditions: 1534
# [23] = system: Klebsiella pneumoniae; assay: Ratio of Kcat/Km for Klebsiella pneumoniae 1534 beta-lactamase KPC-2 T237A mutant by spectrophotometric analysis
# Summary of the method: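 Purified KPC-2 variant enzymes (periplasmic lysate from E. coli, preparative isoelectric focusing). Hydrolysis followed by diode-array spectrophotometry in 10 mM PBS, pH 7.4, room temperature. Enzyme at 10 nM with substrate in molar excess for pseudo-first-order conditions. Vmax and Km came from a nonlinear least-squares Michaelis-Menten fit.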
# [24] = system: Klebsiella pneumoniae; assay: Selectivity index, Ratio of Kcat/Km for Klebsiella pneumoniae 1534 beta-lactamase KPC-2 T237S mutant to ratio of Kcat/Km for Klebsiella pneumoniae 1534 beta-lactamase KPC-2 by spectrophotometric analysis
# Summary of the method: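 Kinetics used purified enzymes in 10 mM PBS, pH 7.4, room temperature, with 10 nM enzyme and substrate in excess. Km and Vmax came from a Michaelis-Menten fit. kcat/Km of the variant was compared with wild type as ΔΔG = −RT ln of the kcat/Km ratio.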
# [25] = system: Klebsiella pneumoniae; assay: Antimicrobial activity against Klebsiella pneumoniae 1534 expressing beta-lactamase KPC-2 by agar dilution method in presence of beta-lactamase inhibitor Tazobactam; format: functional
# Summary of the method: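 LB agar dilution MIC following CLSI criteria, inoculated with a Steers replicator. Tested as piperacillin-tazobactam at a fixed 8:1 ratio.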
# [26] = system: Escherichia coli; assay: Antimicrobial activity against Escherichia coli DH10B harboring plasmid pBC SK(+) carrying wild type beta-lactamase KPC-2 by agar dilution method in presence of beta-lactamase inhibitor Tazobactam; format: functional; conditions: K-12 DH10B
# Summary of the method: (§3)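 LB agar dilution MICs by CLSI criteria, inoculated with a Steers replicator. […] Strains were E. coli DH10B with or without pBC SK(+) carrying wild-type blaKPC-2 or a position 237 variant.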
# [27] = system: Escherichia coli; assay: Antimicrobial activity against Escherichia coli DH10B harboring beta-lactamase KPC-2 T237L mutant by agar dilution method in presence of beta-lactamase inhibitor Tazobactam; format: functional; conditions: K-12 DH10B; summary of the method: as §3
# [28] = system: Escherichia coli; assay: Antimicrobial activity against Escherichia coli DH10B harboring beta-lactamase KPC-2 T237Y mutant by agar dilution method in presence of beta-lactamase inhibitor Tazobactam; format: functional; conditions: K-12 DH10B; summary of the method: as §3
# [29] = system: Escherichia coli; assay: Antimicrobial activity against Escherichia coli DH10B harboring beta-lactamase KPC-2 T237N mutant by agar dilution method in presence of beta-lactamase inhibitor Tazobactam; format: functional; conditions: K-12 DH10B; summary of the method: as §3
# [30] = system: Escherichia coli; assay: Antimicrobial activity against Escherichia coli DH10B harboring beta-lactamase KPC-2 T237Q mutant by agar dilution method in presence of beta-lactamase inhibitor Tazobactam; format: functional; conditions: K-12 DH10B; summary of the method: as §3
# [31] = system: Escherichia coli; assay: Antimicrobial activity against Escherichia coli DH10B harboring beta-lactamase KPC-2 T237S mutant by agar dilution method in presence of beta-lactamase inhibitor Tazobactam; format: functional; conditions: K-12 DH10B; summary of the method: as §3
# [32] = system: Escherichia coli; assay: Antimicrobial activity against Escherichia coli DH10B harboring beta-lactamase KPC-2 T237E mutant by agar dilution method in presence of beta-lactamase inhibitor Tazobactam; format: functional; conditions: K-12 DH10B; summary of the method: as §3
# [33] = system: Escherichia coli; assay: Antimicrobial activity against Escherichia coli DH10B by agar dilution method in presence of beta-lactamase inhibitor Tazobactam; format: functional; conditions: K-12 DH10B; summary of the method: as §3
structure (smiles),measurement,setting,value
CC1(C)S[C@@H]2[C@H](NC(=O)[C@H](N)c3ccccc3)C(=O)N2[C@H]1C(=O)O [AMPICILLIN],MIC,[1],1 µg/mL
same,MIC,[2],16 µg/mL
same,MIC,[3],16 µg/mL
same,MIC,[4],8 µg/mL
same,MIC,[5],32 µg/mL
same,MIC,[6],1 µg/mL
same,MIC,[7],1 µg/mL
same,MIC,[8],4 µg/mL
same,MIC,[9],1 µg/mL
same,MIC,[10],1 µg/mL
same,MIC,[11],64 µg/mL
same,MIC,[12],16 µg/mL
same,MIC,[13],8 µg/mL
same,MIC,[14],4 µg/mL
same,MIC,[15],16 µg/mL
same,MIC,[16],1 µg/mL
same,MIC,[17],1 µg/mL
same,MIC,[18],1 µg/mL
same,MIC,[19],1 µg/mL
same,MIC,[20],1 µg/mL
same,MIC,[21],1 µg/mL
same,MIC,[22],512 µg/mL
CCN1CCN(C(=O)N[C@@H](C(=O)N[C@@H]2C(=O)N3[C@@H]2SC(C)(C)[C@@H]3C(=O)O)c2ccccc2)C(=O)C1=O [PIPERACILLIN],kcat/Km,[23],3.5e+06 M⁻¹ s⁻¹
same,fold change (FC),[24],2.7
same,MIC,[25],64 µg/mL
same,MIC,[26],8 µg/mL
same,MIC,[27],2 µg/mL
same,MIC,[28],0.5 µg/mL
same,MIC,[29],1 µg/mL
same,MIC,[30],4 µg/mL
same,MIC,[31],8 µg/mL
same,MIC,[32],0.5 µg/mL
same,MIC,[33],0.5 µg/mL
